Columns and labels:
[1] = Fraction unbound in human HepG2 cells by equilibrium dialysis; type: ADME, cell-based
Procedure, shortened: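 Protein binding was measured by equilibrium dialysis under the conditions of the apoB secretion assay in human HepG2 cells, to give unbound fraction.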

Rattus norvegicus [2] = experiment: Antiobesity activity in high fat diet-induced obese Sprague-Dawley rat assessed as reduction in body weight at 10 mg/kg, po administered daily for 3 days relative to dirlotapide; type: functional; set-up: scale not given: the % may be the effect or the level left
Rattus norvegicus [3] = experiment: Antiobesity activity in high fat diet-induced obese Sprague-Dawley rat assessed as reduction of triglyceride accumulation in liver at 10 mg/kg, po administered daily for 3 days relative to dirlotapide; type: functional; set-up: scale not given: the % may be the effect or the level left
Procedure, shortened: (§1)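 Male Sprague–Dawley rats (~300 g, n = 5 per group) were acclimatized for seven days to a high-fat diet (45% kcal from fat). They received three consecutive daily oral gavage doses 1.5 h before the dark cycle. Vehicle was SEDDS:H2O 10:90, with SEDDS made of Miglyol 812 10%, triacetin 30%, polysorbate 80 20% and Capmul MCM 30%. Food intake was recorded during dosing, and liver TG was measured afterwards, both against vehicle.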

Rattus norvegicus [4] = experiment: Antiobesity activity in high fat diet-induced obese Sprague-Dawley rat assessed as reduction of food intake at 10 mg/kg, po administered daily for 3 days relative to control; type: functional; set-up: scale not given: the % may be the effect or the level left; procedure, shortened: as §1
Rattus norvegicus [5] = experiment: Antiobesity activity in high fat diet-induced obese Sprague-Dawley rat assessed as reduction of food intake at 10 mg/kg, po administered daily for 3 days relative to dirlotapide; type: functional; set-up: scale not given: the % may be the effect or the level left; procedure, shortened: as §1
Rattus norvegicus [6] = experiment: Antiobesity activity in high fat diet-induced obese Sprague-Dawley rat assessed as reduction in body weight at 10 mg/kg, po administered daily for 3 days relative to control; type: functional; set-up: scale not given: the % may be the effect or the level left
Rattus norvegicus [7] = experiment: Antiobesity activity in high fat diet-induced obese Sprague-Dawley rat assessed as reduction of triglyceride accumulation in liver at 10 mg/kg, po administered daily for 3 days relative to control; type: functional; set-up: scale not given: the % may be the effect or the level left; procedure, shortened: as §1
[8] = Oral bioavailability in rat at 30 mg/kg; type: ADME, organism-based; details: in vivo
Rattus norvegicus [9] = experiment: Antiobesity activity in high fat diet-induced obese Sprague-Dawley rat assessed as reduction of triglyceride accumulation in liver at 10 mg/kg, po qd for 7 days relative to control; type: functional; set-up: scale not given: the % may be the effect or the level left
Procedure, shortened: (§2)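 Seven-day rat study: once-daily oral dosing at 3, 10 or 30 mg/kg, with 1, 3 and 100 mg/kg also used for one series. Compounds were given as spray-dried dispersions in hydroxypropylmethylcellulose acetate succinate. Food intake, body weight, liver TG and serum ALT were measured against vehicle. Systemic exposure was reported as AUC (ng h/mL). Significance versus vehicle was set at P ≤ 0.05.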

Rattus norvegicus [10] = experiment: Toxicity in high fat diet-induced obese Sprague-Dawley rat assessed as change in serum ALT level at 30 mg/kg, po qd for 7 days relative to control; type: organism-based; set-up: dose 30 mg/kg, route oral; details: in vivo, 168 h
Procedure, shortened: (§3)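 Seven-day study in high-fat-diet rats. Compound was given once daily by mouth as a spray-dried dispersion, with vehicle controls. Serum ALT was measured alongside food intake, body weight, liver TG and systemic exposure (AUC). ALT is expressed as % change versus vehicle, with significance set at P ≤ 0.05.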

[11] = AUC in high fat diet-induced obese Sprague-Dawley rat at 10 mg/kg, po qd for 7 days; type: ADME, organism-based; set-up: dose 10 mg/kg, route oral; details: plasma; procedure, shortened: as §2
Rattus norvegicus [12] = experiment: Antiobesity activity in po dosed high fat diet-induced obese Sprague-Dawley rat assessed as reduction of body weight administered daily for 3 days; type: functional; details: 72 h, read-out: MED
Rattus norvegicus [13] = experiment: Antiobesity activity in high fat diet-induced obese Sprague-Dawley rat assessed as reduction of body weight at 30 mg/kg, po qd for 7 days; type: functional; set-up: scale not given: the % may be the effect or the level left; procedure, shortened: as §2
Rattus norvegicus [14] = experiment: Toxicity in high fat diet-induced obese Sprague-Dawley rat assessed as change in serum ALT level at 10 mg/kg, po qd for 7 days relative to control; type: organism-based; set-up: dose 10 mg/kg, route oral; details: in vivo, 168 h; procedure, shortened: as §3
Rattus norvegicus [15] = experiment: Antiobesity activity in high fat diet-induced obese Sprague-Dawley rat assessed as reduction of food intake at 30 mg/kg, po qd for 7 days relative to control; type: functional; set-up: scale not given: the % may be the effect or the level left; procedure, shortened: as §2
Rattus norvegicus [16] = experiment: Antiobesity activity in po dosed high fat diet-induced obese Sprague-Dawley rat assessed as reduction of reduction of triglyceride accumulation in liver administered daily for 3 days; type: functional; details: 72 h, read-out: MED
Procedure, shortened: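 Male Sprague–Dawley rats (about 300 g; n = 5 per group) were acclimatized for seven days to a high-fat diet (45% kcal from fat). They received three consecutive daily oral gavage doses in SEDDS:H₂O 10:90 vehicle 1.5 h before the dark cycle. Food intake was recorded, and liver TG was then measured against the vehicle group.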

[17] = AUC in high fat diet-induced obese Sprague-Dawley rat at 30 mg/kg, po qd for 7 days; type: ADME, organism-based; set-up: dose 30 mg/kg, route oral; details: plasma; procedure, shortened: as §2
Rattus norvegicus [18] = experiment: Antiobesity activity in po dosed high fat diet-induced obese Sprague-Dawley rat assessed as reduction of food intake administered daily for 3 days; type: functional; details: 72 h, read-out: MED; procedure, shortened: as §1
Rattus norvegicus [19] = experiment: Antiobesity activity in high fat diet-induced obese Sprague-Dawley rat assessed as reduction of food intake at 30 mg/kg, po administered daily for 3 days relative to control; type: functional; set-up: scale not given: the % may be the effect or the level left; procedure, shortened: as §1
Rattus norvegicus [20] = experiment: Antiobesity activity in high fat diet-induced obese Sprague-Dawley rat assessed as reduction of food intake at 10 mg/kg, po qd for 7 days relative to control; type: functional; set-up: scale not given: the % may be the effect or the level left; procedure, shortened: as §2
[21] = Oral bioavailability in beagle dog at 2.5 mg/kg; type: ADME, organism-based, Canis lupus familiaris; details: in vivo
Rattus norvegicus [22] = experiment: Antiobesity activity in high fat diet-induced obese Sprague-Dawley rat assessed as reduction in body weight at 30 mg/kg, po administered daily for 3 days relative to control; type: functional; set-up: scale not given: the % may be the effect or the level left
Rattus norvegicus [23] = experiment: Antiobesity activity in high fat diet-induced obese Sprague-Dawley rat assessed as triglyceride accumulation in liver at 30 mg/kg, po administered daily for 3 days relative to control; type: functional; procedure, shortened: as §1
Rattus norvegicus [24] = experiment: Antiobesity activity in high fat diet-induced obese Sprague-Dawley rat assessed as reduction of body weight at 10 mg/kg, po qd for 7 days relative to control; type: functional; set-up: scale not given: the % may be the effect or the level left; procedure, shortened: as §2
Rattus norvegicus [25] = experiment: Antiobesity activity in high fat diet-induced obese Sprague-Dawley rat assessed as reduction of triglyceride accumulation in liver at 30 mg/kg, po qd for 7 days relative to control; type: functional; set-up: scale not given: the % may be the effect or the level left; procedure, shortened: as §2

CC(C)(CO)c1ccc(-c2ccccc2C(=O)Nc2ccc3cc(C(=O)N[C@H](C(=O)NCc4ccc(F)cc4)c4ccccc4)ccc3n2)cc1
fraction unbound [1]: 0.0135

CNC(=O)[C@@H](NC(=O)c1cc2cc(NC(=O)c3ccccc3-c3ccc(C(F)(F)F)cc3)ccc2n1C)c1ccccc1
Activity (Rattus norvegicus [2]): 115% | Activity (Rattus norvegicus [3]): 112% | fraction unbound [1]: 0.21 | Activity (Rattus norvegicus [4]): 40% | Activity (Rattus norvegicus [5]): 43% | Activity (Rattus norvegicus [6]): 106% | Activity (Rattus norvegicus [7]): 147%

CN(Cc1ccc(F)cc1)C(=O)[C@@H](NC(=O)c1ccc2nc(NC(=O)c3ccccc3-c3ccc(C(F)(F)F)cc3)ccc2c1)c1ccccc1
Activity (Rattus norvegicus [2]): 8% | Activity (Rattus norvegicus [3]): 70% | fraction unbound [1]: 0.0014 | Activity (Rattus norvegicus [4]): 43% | Activity (Rattus norvegicus [5]): 11% | Activity (Rattus norvegicus [6]): 96% | Activity (Rattus norvegicus [7]): 88%

Cc1ccc(-c2ccccc2C(=O)Nc2ccc3cc(C(=O)N[C@H](C(=O)N(C)Cc4ccc(F)cc4)c4ccccc4)ccc3n2)cc1
Activity (Rattus norvegicus [2]): 117% | Activity (Rattus norvegicus [3]): 216% | fraction unbound [1]: 0.0043 | Activity (Rattus norvegicus [4]): 38% | Activity (Rattus norvegicus [5]): 50% | Activity (Rattus norvegicus [6]): 75% | Activity (Rattus norvegicus [7]): 43%

CN(Cc1ccc(F)cc1)C(=O)[C@@H](NC(=O)c1ccc2nc(NC(=O)c3ccccc3-c3ccc(C(C)(C)CO)cc3)ccc2c1)c1ccccc1
fraction unbound [1]: 0.023

CC(C)(C(=O)O)c1ccc(-c2ccccc2C(=O)Nc2ccc3cc(C(=O)N[C@H](C(=O)NCc4ccc(F)cc4)c4ccccc4)ccc3n2)cc1
fraction unbound [1]: 0.0211

CN(Cc1ccc(F)cc1)C(=O)[C@@H](NC(=O)c1ccc2nc(NC(=O)c3ccccc3-c3ccc(O)cc3)ccc2c1)c1ccccc1
fraction unbound [1]: 0.0095

CC(C)Oc1ccc(-c2ccccc2C(=O)Nc2ccc3cc(C(=O)N[C@H](C(=O)NCc4ccc(F)cc4)c4ccccc4)ccc3n2)cc1
fraction unbound [1]: 0.0061

CNC(=O)[C@@H](NC(=O)c1ccc2nc(NC(=O)c3ccccc3-c3ccc(OC(C)C)cc3)ccc2c1)c1ccccc1
fraction unbound [1]: 0.16

CN(Cc1ccc(F)cc1)C(=O)[C@@H](NC(=O)c1ccc2nc(NC(=O)c3ccccc3-c3ccc(OC(C)(C)C)cc3)ccc2c1)c1ccccc1
Activity (Rattus norvegicus [2]): 95% | Activity (Rattus norvegicus [3]): 112% | Activity (Rattus norvegicus [4]): 40% | Activity (Rattus norvegicus [5]): 38% | Activity (Rattus norvegicus [6]): 108% | Activity (Rattus norvegicus [7]): 72%

CC(C)(C)c1ccc(-c2ccccc2C(=O)Nc2ccc3cc(C(=O)N[C@H](C(=O)NCc4ccc(F)cc4)c4ccccc4)ccc3n2)cc1
fraction unbound [1]: 0.0023

CC(C)Oc1ccc(-c2ccccc2C(=O)Nc2ccc3cc(C(=O)N[C@H](C(=O)N(C)Cc4ccc(F)cc4)c4ccccc4)ccc3n2)cc1
bioavailability [8]: < 3% | Activity (Rattus norvegicus [9]): 113% | Activity (Rattus norvegicus [10]): 191% | AUC at 168 h [11]: 0.051 µg·h/mL | Activity (Rattus norvegicus [2]): 88% | Activity (Rattus norvegicus [3]): 111% | minimal effective dose (Rattus norvegicus [12]): 3 mg/kg | fraction unbound [1]: 0.0038 | Activity (Rattus norvegicus [13]): 148% | Activity (Rattus norvegicus [4]): 30% | Activity (Rattus norvegicus [14]): 10% | Activity (Rattus norvegicus [15]): 25% | Activity (Rattus norvegicus [5]): 28% | minimal effective dose (Rattus norvegicus [16]): 3 mg/kg | AUC at 168 h [17]: 0.047 µg·h/mL | minimal effective dose (Rattus norvegicus [18]): 3 mg/kg | Activity (Rattus norvegicus [19]): 45% | Activity (Rattus norvegicus [20]): 21% | bioavailability [21]: < 3% | Activity (Rattus norvegicus [22]): 152% | Activity (Rattus norvegicus [23]): 15% | Activity (Rattus norvegicus [24]): 82% | Activity (Rattus norvegicus [6]): 56% | Activity (Rattus norvegicus [7]): 16% | Activity (Rattus norvegicus [25]): 184%

Cn1c(C(=O)N[C@H](C(N)=O)c2ccccc2)cc2cc(NC(=O)c3ccccc3-c3ccc(C(F)(F)F)cc3)ccc21
Activity (Rattus norvegicus [2]): 115% | Activity (Rattus norvegicus [3]): 112% | fraction unbound [1]: 0.23 | Activity (Rattus norvegicus [4]): 37% | Activity (Rattus norvegicus [5]): 43% | Activity (Rattus norvegicus [6]): 108% | Activity (Rattus norvegicus [7]): 87%

CC(C)c1ccc(-c2ccccc2C(=O)Nc2ccc3cc(C(=O)N[C@H](C(=O)N(C)Cc4ccc(F)cc4)c4ccccc4)ccc3n2)cc1
Activity (Rattus norvegicus [2]): 8% | Activity (Rattus norvegicus [3]): 70% | fraction unbound [1]: 0.0011 | Activity (Rattus norvegicus [4]): 38% | Activity (Rattus norvegicus [5]): 11% | Activity (Rattus norvegicus [6]): 91% | Activity (Rattus norvegicus [7]): 16%

CC(CO)Oc1ccc(-c2ccccc2C(=O)Nc2ccc3cc(C(=O)N[C@H](C(=O)N(C)Cc4ccc(F)cc4)c4ccccc4)ccc3n2)cc1 (some centres not stated)
fraction unbound [1]: 0.013

CNC(=O)[C@@H](NC(=O)c1ccc2nc(NC(=O)c3ccccc3-c3ccc(C(C)(C)C)cc3)ccc2c1)c1ccccc1
fraction unbound [1]: 0.038

CC(Oc1ccc(-c2ccccc2C(=O)Nc2ccc3cc(C(=O)N[C@H](C(=O)N(C)Cc4ccc(F)cc4)c4ccccc4)ccc3n2)cc1)C(=O)O (some centres not stated)
fraction unbound [1]: 0.022

CN(Cc1ccc(F)cc1)C(=O)[C@@H](NC(=O)c1ccc2nc(NC(=O)c3ccccc3-c3ccc(C(C)(C)C(=O)O)cc3)ccc2c1)c1ccccc1
fraction unbound [1]: 0.0088

— ChEMBL document CHEMBL2146366, “Discovery of microsomal triglyceride transfer protein (MTP) inhibitors with potential for decreased active metabolite load compared to dirlotapide” (Bioorg Med Chem Lett, 2011)
